From PubChem
The list is not random: actives were taken first. Their share in the collection is about 7.6%.
HEK293 NFkB inh: inhibitors of the PMA/ionomycin-induced NF-kB reporter in HEK293 cells | HEK-293 NF-kB luciferase reporter, luminescence | inhibition, % at 3 µM | hit rate 0.21% among 62,000 | AID 465;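 active = inhibition above the mean of all tested compounds plus 3 SD, cut at about 40% in these data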
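System: NF-kB luciferase reporter HEK-293 cells | Replication: Single test | Control set: DMSO vs reference inhibitor | Evaluation: % inhibition | Schedule: 1 h pretreatment, 16 h stimulation, 37 °C | Probe or stimulus: PMA with ionomycin | Compound dosing: One dose, 3 µM | Detection: Luciferase luminescence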
DAT uptake mod: changed human dopamine transporter uptake under cocaine IC80 | hit rate 1.3% among 110,000 | Q01959 | B-score at 10 µM | LLC-PK1 hDAT cells, [14C]-dopamine uptake with cocaine IC80; actives deviate in either direction | AID 449768;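 active = Z score or B-score, a plate-position-corrected score, falls beyond the plate's 99.7% confidence bounds, in either direction; inactive = both scores lie inside the 99.7% bounds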
Target sequence (Q01959 whole entry, looked up): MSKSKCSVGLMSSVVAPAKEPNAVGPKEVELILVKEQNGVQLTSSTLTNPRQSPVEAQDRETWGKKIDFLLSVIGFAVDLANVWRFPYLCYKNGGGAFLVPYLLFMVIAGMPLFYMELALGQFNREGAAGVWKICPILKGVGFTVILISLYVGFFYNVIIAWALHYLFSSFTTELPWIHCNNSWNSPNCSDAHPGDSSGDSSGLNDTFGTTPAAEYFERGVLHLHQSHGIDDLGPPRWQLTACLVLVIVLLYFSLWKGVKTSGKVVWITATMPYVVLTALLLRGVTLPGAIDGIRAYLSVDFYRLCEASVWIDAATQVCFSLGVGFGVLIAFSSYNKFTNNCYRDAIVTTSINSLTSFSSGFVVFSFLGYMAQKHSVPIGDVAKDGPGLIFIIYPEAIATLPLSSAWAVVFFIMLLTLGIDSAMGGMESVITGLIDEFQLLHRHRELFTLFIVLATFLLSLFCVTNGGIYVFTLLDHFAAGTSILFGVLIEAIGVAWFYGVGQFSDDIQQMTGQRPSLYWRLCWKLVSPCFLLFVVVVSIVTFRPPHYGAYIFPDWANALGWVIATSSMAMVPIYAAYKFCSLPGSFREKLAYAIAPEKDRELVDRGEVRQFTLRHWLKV
D1 mod: allosterically modulates the human D1 dopamine receptor. P21728. HEK293 D1, CRE-luciferase, dopamine EC30 potentiation; actives deviate in either direction. B-score at 10 µM. hit rate 5.9% among 58,000. AID 641;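 active = luminescence count or its row- and column-corrected plate score outside the 99.7% band of the plate's sample wells, on either side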
M1 antagonist: antagonists of rat M1 muscarinic receptor; CHO-M1 cells, Fluo-4 calcium, ACh EC80 antagonist mode; hits give low values; B-score at 10 µM; hit rate 3.4% among 64,000; P08482;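 active = calcium fluorescence response, raw or row-and-column corrected B-score, differing from the plate sample mean either way at a set confidence level, mostly lower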
Jurkat tox 60K: reduces viability or proliferation of Jurkat cells | Jurkat E6.1 viability, ATP luminescence, 48 h | inhibition, % at 4 µM | hit rate 1.2% among 56,000 | AID 463;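 active = inhibition above the mean inhibition of all tested compounds plus 3 SD, cut at about 28% in these data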
M1 ag: agonists of M1 muscarinic receptor. CHO-M1 cells, Fluo-4 calcium fluorescence, agonist mode; hits give high values. B-score at 10 µM. hit rate 3% among 64,000;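 active = fluorescence rise, raw or as B-score row- and column-corrected plate score, outside the 99.7% band of its plate's samples, either direction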
M1 antag confirm: confirmation of rat M1 muscarinic receptor antagonists. shares compounds with M1 antagonist. CHO-M1 cells, Fluo-4 calcium, ACh EC80 antagonism; hits give low values. calcium response (max-min fluorescence) at 10 µM. hit rate 43% among 1,700. AID 677;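 active = calcium response below the same-plate mean of wells given acetylcholine alone at its 80%-effect dose, minus 3 SD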
mGluR4 antag: acts on human mGluR4 in M1 antagonist selectivity test | shares compounds with M1 antagonist | CHO-mGluR4 calcium flux, Fluo-4 fluorescence, glutamate EC80; hits give low values | fluorescence response (max-min) at 10 µM | hit rate 0.9% among 1,700 | AID 678;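 active = fluorescence response below the plate's average for near-maximal glutamate wells, less 3 SD of those wells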;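 also: raw unnormalized fluorescence span taken in the window right after glutamate addition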
Numbers stand for hits.

CC(=O)Nc1ccc(S(=O)(=O)N2CCN(C34CC5CC(CC(C5)C3)C4)CC2)cc1 was read as HEK293 NFkB inh inactive, DAT uptake mod inactive, D1 mod inactive, M1 antagonist -3.06, Jurkat tox 60K inactive, M1 ag inactive, M1 antag confirm inactive and mGluR4 antag inactive.
Screening CCOC(=O)c1c(NC(=O)CSc2nnc(-c3ccco3)o2)sc(C(C)=O)c1C returned HEK293 NFkB inh inactive, DAT uptake mod inactive, D1 mod inactive, M1 antagonist inactive, Jurkat tox 60K inactive and M1 ag inactive.
For CCCC1(CCC)NC(=O)NC1=O the results were HEK293 NFkB inh inactive, DAT uptake mod inactive, D1 mod inactive, M1 antagonist -2.9, Jurkat tox 60K inactive, M1 ag inactive, M1 antag confirm inactive and mGluR4 antag inactive.
For CCN(CCCNC(=O)COc1cc(=O)n(C)c2ccccc12)c1cccc(C)c1 the results were HEK293 NFkB inh inactive, DAT uptake mod inactive, D1 mod inactive, M1 antagonist -1.9, Jurkat tox 60K inactive, M1 ag inactive, M1 antag confirm inactive and mGluR4 antag inactive.
Screening O=C(Nc1ccc2nc(-c3cccs3)c(-c3cccs3)nc2c1)N1CCOCC1 returned HEK293 NFkB inh inactive, DAT uptake mod inactive, D1 mod inactive, M1 antagonist -12, Jurkat tox 60K inactive, M1 ag inactive, M1 antag confirm 138 and mGluR4 antag inactive.
Screening O=C(CC(=O)c1ccccc1O)c1ccc(F)cc1 returned DAT uptake mod inactive.
For N#Cc1nc(COc2ccccc2F)oc1N1CCCCCC1 the results were HEK293 NFkB inh inactive, DAT uptake mod inactive, D1 mod inactive, M1 antagonist -1.9, Jurkat tox 60K inactive, M1 ag inactive, M1 antag confirm inactive and mGluR4 antag inactive.
Screening COCCN(Cc1ccccc1)P(=O)(O)c1ccccc1OCC(=O)O returned DAT uptake mod inactive, M1 antagonist inactive and M1 ag inactive.
For Cc1cc(=O)oc2cc(OCC(=O)N3CC(C)OC(C)C3)ccc12 (stereo not drawn) the results were DAT uptake mod inactive.
`CCN(CC)C(=O)C1CCCN(C/C(C)=C/c2ccccc2)C1` (stereo not drawn) gave HEK293 NFkB inh inactive, DAT uptake mod inactive, D1 mod inactive, M1 antagonist inactive, Jurkat tox 60K inactive and M1 ag inactive.
For C/C(CC(C)(C)C1CCCCC1)=N\NC(N)=S the results were DAT uptake mod inactive.
Screening CCOC(=O)C1CCCN(C(=O)Cc2ccc(OC)c(OC)c2)C1 (stereo not drawn) returned HEK293 NFkB inh inactive, DAT uptake mod inactive, M1 antagonist inactive, Jurkat tox 60K inactive and M1 ag inactive.
For Cc1[nH]c(C)c(C(=O)O)c1CNC1CCCCC1C (stereo not drawn) the results were HEK293 NFkB inh inactive, DAT uptake mod inactive, D1 mod inactive, M1 antagonist inactive, Jurkat tox 60K inactive and M1 ag inactive.
CC(=O)Nc1sc(NC(=O)c2ccc(Cl)cc2)nc1-c1cccs1 was read as DAT uptake mod inactive.
For Cc1cc2oc(C(=O)NC3CCS(=O)(=O)C3)c(C)c2cc1C (stereo not drawn) the results were HEK293 NFkB inh inactive, DAT uptake mod inactive, D1 mod inactive, M1 antagonist inactive, Jurkat tox 60K inactive and M1 ag inactive.
Cc1cc(Oc2ccc(=O)n(C)n2)nc(Oc2ccc(=O)n(C)n2)n1 was read as HEK293 NFkB inh inactive, DAT uptake mod inactive, D1 mod inactive, M1 antagonist inactive, Jurkat tox 60K inactive and M1 ag inactive.
For CCn1c(=O)cc(OCC(=O)Nc2cccnc2)c2ccccc21 the results were HEK293 NFkB inh inactive, DAT uptake mod inactive, D1 mod inactive, M1 antagonist -1.7, Jurkat tox 60K inactive, M1 ag inactive, M1 antag confirm inactive and mGluR4 antag inactive.
For Cc1ccc(-c2nnc(N3CCN(C(=O)c4ccco4)CC3)c3ccccc23)cc1 the results were HEK293 NFkB inh inactive, DAT uptake mod 2.9, D1 mod inactive, M1 antagonist -6.9, Jurkat tox 60K inactive, M1 ag inactive, M1 antag confirm 209 and mGluR4 antag inactive.
`Nc1ncc(Br)cc1S(=O)(=O)NCCC(=O)Nc1cccc(Cl)c1` gave DAT uptake mod inactive.
Screening Cc1nnc(SCC(=O)N2CCN(S(=O)(=O)c3ccccc3)CC2)n1Cc1ccccc1 returned HEK293 NFkB inh inactive, DAT uptake mod inactive, D1 mod inactive, M1 antagonist -6.36, Jurkat tox 60K inactive, M1 ag inactive, M1 antag confirm 350 and mGluR4 antag inactive.
For CCCCCCCCCCn1c2c(c(=N)c3c1CCC3)CCC2 the results were DAT uptake mod inactive.
For c1ccc(-c2noc(-c3ccncc3)n2)nc1 the results were HEK293 NFkB inh inactive, DAT uptake mod inactive, D1 mod inactive, M1 antagonist inactive, Jurkat tox 60K inactive and M1 ag inactive.
Screening c1cncc(-c2nnc3sc(-c4ccco4)nn23)c1 returned DAT uptake mod inactive, D1 mod inactive, M1 antagonist inactive and M1 ag inactive.
Screening CC(=O)c1cccc(NC2c3ccccc3C(=O)N2Cc2ccc3c(c2)OCO3)c1 (stereo not drawn) returned HEK293 NFkB inh inactive, DAT uptake mod inactive, D1 mod inactive, M1 antagonist -3.05, Jurkat tox 60K inactive, M1 ag inactive, M1 antag confirm inactive and mGluR4 antag inactive.
CCN(CC)C(=O)C1CCCN(Cc2ccc(F)c(F)c2)C1 (stereo not drawn) was read as HEK293 NFkB inh inactive, DAT uptake mod inactive, D1 mod inactive, M1 antagonist -4.1, Jurkat tox 60K inactive, M1 ag inactive, M1 antag confirm inactive and mGluR4 antag inactive.
Screening COc1cc(OC)c(NC(=O)CCNS(=O)(=O)c2cc(Br)cnc2N)cc1Cl returned HEK293 NFkB inh inactive, DAT uptake mod inactive, D1 mod inactive, M1 antagonist -6.9, Jurkat tox 60K inactive, M1 ag inactive, M1 antag confirm inactive and mGluR4 antag inactive.
`Cc1nn(C)c(C)c1C(=O)NN` gave DAT uptake mod inactive.
Screening O=C(NCCCN1CCCC1=O)c1cncc(Br)c1 returned HEK293 NFkB inh inactive, DAT uptake mod inactive, D1 mod inactive, M1 antagonist inactive, Jurkat tox 60K inactive and M1 ag inactive.
`COc1cc(-c2cc(C(=O)N3CCN(c4ccccn4)CC3)c3ccccc3n2)cc(OC)c1OC` gave HEK293 NFkB inh inactive, DAT uptake mod 3.7, D1 mod -4, M1 antagonist -3.8, Jurkat tox 60K inactive, M1 ag inactive, M1 antag confirm inactive and mGluR4 antag inactive.
For O=C(NC1CCN(Cc2ccccc2)CC1)C1COc2ccccc2O1 (stereo not drawn) the results were HEK293 NFkB inh inactive, DAT uptake mod inactive, D1 mod -3.94, M1 antagonist -4.51, Jurkat tox 60K inactive, M1 ag inactive, M1 antag confirm 377 and mGluR4 antag inactive.
Screening Cc1cc(C)nc(NC(=O)c2cccc([N+](=O)[O-])c2C)n1 returned DAT uptake mod inactive.
For CC(C)CCN(C)C1CCN(S(=O)(=O)c2cccc(C(F)(F)F)c2)CC1 the results were HEK293 NFkB inh inactive, D1 mod inactive, M1 antagonist -9, Jurkat tox 60K inactive, M1 ag inactive, M1 antag confirm 215 and mGluR4 antag inactive.
`CCOC(=O)c1ccc(NC(=O)CSc2nccn2C)cc1` gave HEK293 NFkB inh inactive, DAT uptake mod inactive, D1 mod inactive, M1 antagonist -3.3, Jurkat tox 60K inactive, M1 ag inactive, M1 antag confirm inactive and mGluR4 antag inactive.
